Values after ≈ are worked out from the molar mass of the structure shown. Active and inactive are the calls of the source. The calls are words filed in the database; no cut-off is given here.
Assays:
PBMC [1] = test: Cytotoxicity against human PBMC cells by MTT assay; type: cell-based
Staphylococcus aureus = test: Antibacterial activity against Staphylococcus aureus ATCC 25923 by serial dilution method; type: functional
Artemia salina = test: Toxicity against freshly hatched nauplii of brine shrimp after 24 hrs; type: organism-based; conditions: in vivo
Escherichia coli = test: Antibacterial activity against Escherichia coli ATCC 35218 by serial dilution method; type: functional
PBMC [2] = test: Cytotoxicity against human phytohemagglutininin-stimulated PBMC cells assessed as growth inhibition by MTT assay; type: cell-based
HeLa = test: Cytotoxicity against human HeLa cells assessed as decrease in total cellular protein by kenacid blue R binding method; type: functional, cell-based
K562 [3] = test: Cytotoxicity against human K562 cells by MTT assay; type: functional, cell-based
[4] = Cytotoxicity against human Fem-X cells assessed as decrease in total cellular protein by kenacid blue R binding method; type: functional, cell-based
[5] = Cytotoxicity against human T4 lymphocytes
[6] = Cytotoxicity against human colon cancer cells after 48 hrs by sulforhodamine B assay; type: functional; conditions: Cancer cell lines
Method in brief: (§1)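 Tested at NIH-NCI against the 60 human tumor cell line panel. Each line was exposed to at least five concentrations for 48 h. Growth and survival were read by the sulforhodamine test.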

MOLT-4 = test: Cytotoxicity against human MOLT4 cells after 48 hrs by sulforhodamine B assay; type: functional; conditions: MOLT-4, 48 h; method in brief: as §1
LOX IMVI = test: Cytotoxicity against human LOXIMVI cells after 48 hrs by sulforhodamine B assay; type: functional; method in brief: as §1
MDA-MB-435 = test: Cytotoxicity against human MDA-MB-435 cells after 48 hrs by sulforhodamine B assay; type: functional; conditions: MDA-MB-435, 48 h; method in brief: as §1
HOP-92 = test: Cytotoxicity against human HOP92 cells after 48 hrs by sulforhodamine B assay; type: functional; conditions: HOP-92, 48 h; method in brief: as §1
NCI-H23 = test: Cytotoxicity against human NCI-H23 cells after 48 hrs by sulforhodamine B assay; type: functional; conditions: NCI-H23, 48 h; method in brief: as §1
IGROV-1 = test: Cytotoxicity against human IGROV1 cells after 48 hrs by sulforhodamine B assay; type: functional; conditions: IGROV-1, 48 h; method in brief: as §1
[7] = Cytotoxicity against human CNS cancer cells after 48 hrs by sulforhodamine B assay; type: functional; conditions: Cancer cell lines; method in brief: as §1
RPMI-8226 = test: Cytotoxicity against human RPMI8226 cells after 48 hrs by sulforhodamine B assay; type: functional; conditions: RPMI-8226, 48 h; method in brief: as §1
K562 [8] = test: Cytotoxicity against human K562 cells after 48 hrs by sulforhodamine B assay; type: functional; conditions: K562, 48 h; method in brief: as §1
CCRF-CEM = test: Cytotoxicity against human CCRF-CEM cells after 48 hrs by sulforhodamine B assay; type: functional; method in brief: as §1
[9] = Cytotoxicity against human prostate cancer cells after 48 hrs by sulforhodamine B assay; type: functional; conditions: Cancer cell lines; method in brief: as §1
[10] = tested on: Human immunodeficiency virus; test: Antiviral activity against HIV infected in human T4 lymphocytes assessed as protection from HIV-induced cytopathogenicity at 2 uM; type: functional
SK-MEL-2 = test: Cytotoxicity against human SK-MEL-2 cells after 48 hrs by sulforhodamine B assay; type: functional; conditions: SK-MEL-2, 48 h; method in brief: as §1
RXF 393 = test: Cytotoxicity against human RXF393 cells after 48 hrs by sulforhodamine B assay; type: functional; conditions: RXF 393, 48 h; method in brief: as §1
MCF7 = test: Cytotoxicity against human MCF7 cells after 48 hrs by sulforhodamine B assay; type: functional; conditions: MCF7, 48 h; method in brief: as §1
T47D = test: Cytotoxicity against human T47D cells after 48 hrs by sulforhodamine B assay; type: functional; method in brief: as §1

`CC1=CCC[C@H]2[C@](C)(Cc3cc(O)ccc3O)[C@@H](C)CC[C@]12C` [AVAROL] showed an IC50 (PBMC [1]) of 3 µM, an MIC (Staphylococcus aureus) of 12.5 µg/mL (≈ 39.7 µM) and an LC50 (Artemia salina) of 0.18 ppm. For the same molecule, the MIC (Escherichia coli) was “inactive”, the IC50 (PBMC [2]) was 3.2 µM and the IC50 (HeLa) was 19.7 µM. For the same molecule, the IC50 (K562 [3]) was 7.3 µM and the IC50 [4] was 21.7 µM.
For `CC1=CCC[C@H]2[C@](C)(CC3=CC(=O)C(Sc4ccccc4)=CC3=O)[C@@H](C)CC[C@]12C`, the Activity [5] was “Toxic”, the GI50 [6] was greater than 10 µM and the IC50 (PBMC [1]) was 9.9 µM. It also gave a GI50 (MOLT-4) of 2.57 µM, a GI50 (LOX IMVI) of 13.5 µM and a GI50 (MDA-MB-435) of 17 µM. It also gave a GI50 (HOP-92) of 17 µM, an MIC (Staphylococcus aureus) of 12.5 µg/mL (≈ 29.7 µM) and an LC50 (Artemia salina) of 30.21 ppm. The GI50 (NCI-H23) was 14.8 µM, the GI50 (IGROV-1) was 16.2 µM and the GI50 [7] was greater than 10 µM. The GI50 (RPMI-8226) was 20.4 µM, the GI50 (K562 [8]) was 19.5 µM and the GI50 (CCRF-CEM) was 3.89 µM. The MIC (Escherichia coli) was “inactive”, the GI50 [9] was greater than 10 µM and the Activity [10] was 12.5%. The GI50 (SK-MEL-2) was 20 µM, the GI50 (RXF 393) was 16.2 µM and the IC50 (PBMC [2]) was 11.2 µM. The GI50 (MCF7) was 22.4 µM, the IC50 (HeLa) was 45 µM and the IC50 (K562 [3]) was 15.2 µM. For the same molecule, the GI50 (T47D) was 20.4 µM and the IC50 [4] was 42.5 µM.
For `CC1=CCC[C@H]2[C@](C)(CC3=CC(=O)C(SCC(C)C)=CC3=O)[C@@H](C)CC[C@]12C`, the Activity [5] was “Toxic”, the GI50 [6] was greater than 10 µM and the GI50 (MOLT-4) was 2.29 µM. The GI50 (LOX IMVI) was 4.07 µM, the GI50 (MDA-MB-435) was 15.5 µM and the GI50 (HOP-92) was 4.79 µM. For the same molecule, the MIC (Staphylococcus aureus) was 50 µg/mL (≈ 125 µM), the LC50 (Artemia salina) was 0.17 ppm and the GI50 (NCI-H23) was 5.5 µM. It also gave a GI50 (IGROV-1) of 10 µM, a GI50 [7] greater than 10 µM and a GI50 (RPMI-8226) of 3.8 µM. The GI50 (K562 [8]) was 4.47 µM, the GI50 (CCRF-CEM) was 1.35 µM and the MIC (Escherichia coli) was 25 µg/mL (≈ 62.4 µM). It also gave a GI50 [9] greater than 10 µM, an Activity [10] of 28.5% and a GI50 (SK-MEL-2) of 20.9 µM. For the same molecule, the GI50 (RXF 393) was 6.76 µM, the GI50 (MCF7) was 7.24 µM and the IC50 (HeLa) was 98 µM. It also gave an IC50 (K562 [3]) of 39 µM, a GI50 (T47D) of 2.63 µM and an IC50 [4] of 89.5 µM.
In the case of `CCCSC1=CC(=O)C(C[C@]2(C)[C@@H](C)CC[C@]3(C)C(C)=CCC[C@@H]23)=CC1=O`, the MIC (Staphylococcus aureus) is reported as 50 µg/mL (≈ 129 µM), the LC50 (Artemia salina) is reported as 0.2 ppm and the MIC (Escherichia coli) is reported as “inactive”. For the same molecule, the IC50 (HeLa) was 97 µM, the IC50 (K562 [3]) was 45.5 µM and the IC50 [4] was 89.5 µM.
In the case of `C[C@H]1c2cccc(O)c2C(=O)C2=C(O)[C@]3(O)C(=O)C(C(N)=O)=C(O)[C@@H](N(C)C)[C@@H]3[C@@H](O)[C@@H]21.O` [DOXYCYCLINE], the MIC (Staphylococcus aureus) is reported as 4 µg/mL and the MIC (Escherichia coli) is reported as 2 µg/mL.
For `CC1=CCC[C@H]2[C@](C)(CC3=CC(=O)C(SC(C)(C)C)=CC3=O)[C@@H](C)CC[C@]12C`, the IC50 (PBMC [1]) was 21.7 µM, the MIC (Staphylococcus aureus) was 50 µg/mL (≈ 125 µM) and the LC50 (Artemia salina) was 0.89 ppm. For the same molecule, the MIC (Escherichia coli) was “inactive”, the IC50 (PBMC [2]) was 20.8 µM and the IC50 (HeLa) was 37 µM. It also gave an IC50 (K562 [3]) of 25.7 µM and an IC50 [4] of 38 µM.
For `CNC1=CC(=O)C(C[C@]2(C)[C@@H](C)CC[C@]3(C)C(C)=CCC[C@@H]23)=CC1=O`, the IC50 (PBMC [1]) was greater than 100 µM, the MIC (Staphylococcus aureus) was “inactive” and the LC50 (Artemia salina) was 0.34 ppm. The MIC (Escherichia coli) was “inactive”, the IC50 (PBMC [2]) was greater than 100 µM and the IC50 (HeLa) was 12.6 µM. It also gave an IC50 (K562 [3]) of 9.3 µM and an IC50 [4] of 2.4 µM.
Work on `CC1=CCC[C@H]2[C@](C)(CC3=CC(=O)C4=C(SCCS4)C3=O)[C@@H](C)CC[C@]12C` yielded a GI50 [6] greater than 10 µM, a GI50 (MOLT-4) of 21.4 µM and a GI50 (LOX IMVI) of 11.2 µM. The GI50 (MDA-MB-435) was 8.13 µM, the GI50 (HOP-92) was 31.6 µM and the MIC (Staphylococcus aureus) was “inactive”. For the same molecule, the LC50 (Artemia salina) was 2045 ppm, the GI50 (NCI-H23) was 13.2 µM and the GI50 (IGROV-1) was 32.4 µM. It also gave a GI50 [7] greater than 10 µM, a GI50 (RPMI-8226) of 14.1 µM and a GI50 (K562 [8]) of 20 µM. It also gave a GI50 (CCRF-CEM) of 11 µM, an MIC (Escherichia coli) of 100 µg/mL (≈ 248 µM) and a GI50 [9] greater than 10 µM. For the same molecule, the GI50 (SK-MEL-2) was 1.7 µM, the GI50 (RXF 393) was 18.6 µM and the GI50 (MCF7) was 20.4 µM. The IC50 (HeLa) was greater than 100 µM, the IC50 (K562 [3]) was 91 µM and the GI50 (T47D) was greater than 100 µM. For the same molecule, the IC50 [4] was 75 µM.
Molecule `CC1=CCC[C@H]2[C@](C)(CC3=CC(=O)C=CC3=O)[C@@H](C)CC[C@]12C` [AVARONE] has an IC50 (PBMC [1]) of 4.8 µM, an MIC (Staphylococcus aureus) of 6.25 µg/mL (≈ 20 µM) and an LC50 (Artemia salina) of 0.14 ppm. It also gave an MIC (Escherichia coli) of 25 µg/mL (≈ 80 µM), an IC50 (PBMC [2]) of 4.5 µM and an IC50 (HeLa) of 26.8 µM. The IC50 (K562 [3]) was 4.9 µM and the IC50 [4] was 23.9 µM.
For `CCCCSC1=CC(=O)C(C[C@]2(C)[C@@H](C)CC[C@]3(C)C(C)=CCC[C@@H]23)=CC1=O`, the MIC (Staphylococcus aureus) was 25 µg/mL (≈ 62.4 µM), the LC50 (Artemia salina) was 0.92 ppm and the MIC (Escherichia coli) was “inactive”. The IC50 (HeLa) was 25.1 µM, the IC50 (K562 [3]) was 12.5 µM and the IC50 [4] was 24.4 µM.
For `CC1=CCC[C@H]2[C@](C)(CC3=CC(=O)C=C(Sc4ccccc4)C3=O)[C@@H](C)CC[C@]12C`, the MIC (Staphylococcus aureus) was 12.5 µg/mL (≈ 29.7 µM), the LC50 (Artemia salina) was 32.33 ppm and the MIC (Escherichia coli) was “inactive”. It also gave an IC50 (HeLa) of 54.8 µM, an IC50 (K562 [3]) of 17.4 µM and an IC50 [4] of 41.5 µM.
With `CC1CCC[C@H]2[C@](C)(CC3=CC(=O)C(Cl)=CC3=O)[C@@H](C)CC[C@]12C` (stereo not given in full) the MIC (Staphylococcus aureus) was 50 µg/mL (≈ 143 µM), the LC50 (Artemia salina) was 0.65 ppm and the MIC (Escherichia coli) was 25 µg/mL (≈ 71.7 µM). The IC50 (HeLa) was 34.1 µM, the IC50 (K562 [3]) was 11.2 µM and the IC50 [4] was 32.2 µM.
Molecule `COC1=CC(=O)C=C(C[C@]2(C)[C@@H](C)CC[C@]3(C)C(C)=CCC[C@@H]23)C1=O` has an IC50 (PBMC [1]) of 5.9 µM, an MIC (Staphylococcus aureus) of 25 µg/mL (≈ 73 µM) and an LC50 (Artemia salina) of 0.02 ppm. It also gave an MIC (Escherichia coli) of 50 µg/mL (≈ 146 µM), an IC50 (PBMC [2]) of 5.5 µM and an IC50 (HeLa) of 13.3 µM. It also gave an IC50 (K562 [3]) of 2.1 µM and an IC50 [4] of 9.8 µM.
With `CCCCCCCCSC1=CC(=O)C(C[C@]2(C)[C@@H](C)CC[C@]3(C)C(C)=CCC[C@@H]23)=CC1=O` the MIC (Staphylococcus aureus) was “inactive”, the LC50 (Artemia salina) was “Not Active” and the MIC (Escherichia coli) was 25 µg/mL (≈ 54.7 µM). The IC50 (HeLa) was greater than 100 µM, the IC50 (K562 [3]) was greater than 100 µM and the IC50 [4] was greater than 100 µM.
In the case of `CC1=CCC[C@H]2[C@](C)(CC3=CC(=O)C(SC(C)C)=CC3=O)[C@@H](C)CC[C@]12C`, the MIC (Staphylococcus aureus) is reported as “inactive”, the LC50 (Artemia salina) is reported as 0.44 ppm and the MIC (Escherichia coli) is reported as “inactive”. It also gave an IC50 (HeLa) of 67 µM, an IC50 (K562 [3]) of 47.5 µM and an IC50 [4] of 86 µM.
